Calls of active or inactive are those of the source. The calls are words filed in the database; no cut-off is given here.

Experimental findings from ChEMBL document CHEMBL4811218, “Discovery and optimization of withangulatin A derivatives as novel glutaminase 1 inhibitors for the treatment of triple-negative breast cancer” (Eur J Med Chem, 2021) are described below.

Data set [1] can be described thus: Toxicity in BALB/c nude mouse xenografted with human MDA-MB-231 cells assessed as lung tissue damage at 25 to 50 mg/kg, ip administered every 3 days for 4 weeks. The conditions noted are these: in vivo, 672 h, dose 25-50 mg/kg. In kind it is organism-based. The method, boiled down: (§1)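 Xenograft-bearing nude mice (MDA-MB-231, s.c. right flank, treated from about 100 mm³) received 25 or 50 mg/kg i.p. every three days for four weeks. At the end mice were euthanized, and visceral organs were fixed in 4% paraformaldehyde for histopathology.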

In data set [2] the test system is MDA-MB-231. As to the kind of experiment: Potency index, ratio of WA IC50 to compound IC50 for antiproliferative activity against human MDA-MB-231 cells after 24 hrs by MTT assay. Type of data set: functional. Summed up:
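Ratio calculated from MTT IC50 values in MDA-MB-231 cells. Cells seeded at 5×10^3/well for 24 h, then treated 24 h at 0.078-10 µM with 0.1% DMSO as vehicle. Absorbance read at 570 nm after 4 h MTT and DMSO solubilization. Triplicate wells, at least three repeats.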

For data set [3], the system named is MDA-MB-231. As to the kind of experiment: Antitumor activity against human MDA-MB-231 cells xenografted in BALB/c nude mouse assessed as reduction in tumor weight at 25 to 50 mg/kg, ip administered every 3 days for 4 weeks. Type of data set: functional, organism-based. The note with it: dose 25-50 mg/kg. Summed up:
(§2)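 Nude mice given 3×10^6 MDA-MB-231 cells in 200 µL PBS, injected subcutaneously into the right flank. Once tumors reached about 100 mm³, mice were randomized into four groups. Dosing was 25 or 50 mg/kg i.p. every three days for four weeks. Tumor volume, tumor weight and body weight were followed. n = 6, mean ± SD.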

The test system of data set [4] is MDA-MB-231. Nature of the data set: Induction of apoptosis in human MDA-MB-231 cells assessed as late apoptotic cells at 160 nM incubated for 12 hrs by annexin V-FITC/PI based flow cytometric analysis (reference value: 0.7%). In kind it is functional. The method, boiled down:
(§3)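 Cells exposed to compound or 0.1% DMSO for 12 h at 37°C, then resuspended in PBS at 1×10^5 cells/mL. Stained with annexin V-FITC and PI for 20 min at room temperature in the dark, then analysed by flow cytometry. Quadrant percentages reported: lower right early apoptotic, upper right late apoptotic. n = 4, mean ± SD.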

Data set [5] can be described thus: Toxicity in BALB/c nude mouse xenografted with human MDA-MB-231 cells assessed as effect on body weight at 25 to 50 mg/kg, ip administered every 3 days for 4 weeks. In kind it is organism-based. The note with it: in vivo, 672 h, dose 25-50 mg/kg. Summed up: as §2
Data set [6] deals with MDA-MB-231. As to the kind of experiment: Induction of apoptosis in human MDA-MB-231 cells assessed as necrotic cells at 640 nM incubated for 12 hrs by annexin V-FITC/PI based flow cytometric analysis (reference value: 0.1%). In kind it is functional. Summed up: as §3
Data set [7] concerns MDA-MB-231. Nature of the data set: Antiproliferative activity against human MDA-MB-231 cells after 24 hrs by MTT assay. In kind it is functional, cell-based.
Data set [8] has as its system MDA-MB-231. Nature of the data set: Induction of apoptosis in human MDA-MB-231 cells assessed as viable cells at 160 nM incubated for 12 hrs by annexin V-FITC/PI based flow cytometric analysis (reference value: 98.1%). Type of data set: functional. The conditions noted are these: read-out: Activity. Summed up:
as §3

Data set [9] deals with MDA-MB-231. As to the kind of experiment: Antitumor activity against human MDA-MB-231 cells xenografted in BALB/c nude mouse assessed as tumor growth inhibition at 25 to 50 mg/kg, ip administered every 3 days for 4 weeks. Type of data set: functional, organism-based. The conditions noted are these: dose 25-50 mg/kg. Summed up: as §2
Data set [10] is described as follows: Toxicity in BALB/c nude mouse xenografted with human MDA-MB-231 cells assessed as heart tissue damage at 25 to 50 mg/kg, ip administered every 3 days for 4 weeks. The conditions noted are these: in vivo, 672 h, dose 25-50 mg/kg. Type of data set: organism-based. Summed up:
as §1

Data set [11] can be described thus: Toxicity in BALB/c nude mouse xenografted with human MDA-MB-231 cells assessed as kidney tissue damage at 25 to 50 mg/kg, ip administered every 3 days for 4 weeks. Type of data set: organism-based. The note with it: in vivo, 672 h, dose 25-50 mg/kg. The method, boiled down: as §1
In data set [12] the test system is MDA-MB-231. As to the kind of experiment: Induction of apoptosis in human MDA-MB-231 cells assessed as necrotic cells at 160 nM incubated for 12 hrs by annexin V-FITC/PI based flow cytometric analysis (reference value: 0.1%). Type of data set: functional. The method, boiled down:
as §3

Data set [13] deals with T1, Glutaminase kidney isoform, mitochondrial (Homo sapiens) (UniProt O94925).
T1 sequence (whole entry): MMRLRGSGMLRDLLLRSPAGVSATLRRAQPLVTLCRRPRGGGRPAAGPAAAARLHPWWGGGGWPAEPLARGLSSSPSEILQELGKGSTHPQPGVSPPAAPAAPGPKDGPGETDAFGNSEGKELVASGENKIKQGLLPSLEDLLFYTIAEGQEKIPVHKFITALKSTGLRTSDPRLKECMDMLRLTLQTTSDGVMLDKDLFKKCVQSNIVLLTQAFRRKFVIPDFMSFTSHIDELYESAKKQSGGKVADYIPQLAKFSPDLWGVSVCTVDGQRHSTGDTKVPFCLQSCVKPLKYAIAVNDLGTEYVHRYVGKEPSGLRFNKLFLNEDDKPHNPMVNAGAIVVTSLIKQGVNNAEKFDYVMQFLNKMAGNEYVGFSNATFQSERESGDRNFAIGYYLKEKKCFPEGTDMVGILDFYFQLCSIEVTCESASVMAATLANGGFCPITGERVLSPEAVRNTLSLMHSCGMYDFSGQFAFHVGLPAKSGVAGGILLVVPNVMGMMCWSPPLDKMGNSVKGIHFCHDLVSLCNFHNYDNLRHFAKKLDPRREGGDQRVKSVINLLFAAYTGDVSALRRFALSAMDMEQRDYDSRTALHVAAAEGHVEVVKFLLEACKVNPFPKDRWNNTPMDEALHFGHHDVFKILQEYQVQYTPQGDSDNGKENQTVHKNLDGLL
Nature of the data set: Inhibition of GLS1 in human MDA-MB-231 cells assessed as reduction in glutamate production incubated for 12 hrs by Amplex red glutamic acid assay. In kind it is cell-based. The conditions noted are these: dose 40-640 nM. The method, boiled down: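 MDA-MB-231 cells pre-cultured 24 h at 37°C, then given compound or 0.1% DMSO for a further 12 h. Cells washed in PBS and lysed in RIPA at 4°C. Glutamate in the lysate measured with an Amplex Red glutamic acid kit per the manufacturer's protocol.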

The nature of data set [14]: Toxicity in BALB/c nude mouse xenografted with human MDA-MB-231 cells assessed as spleen tissue damage at 25 to 50 mg/kg, ip administered every 3 days for 4 weeks. The note with it: in vivo, 672 h, dose 25-50 mg/kg. In kind it is organism-based. The method, boiled down: as §1
The target of data set [15] is T2, Glutaminase kidney isoform, mitochondrial (Homo sapiens, UniProt O94925).
T2 sequence (O94925 whole entry): T1 sequence (whole entry)
Nature of the data set: Inhibition of human GLS1. The method, boiled down: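 Human GLS1 hydrolase activity measured with a commercial GLS1 inhibitor screening kit, following the manufacturer's protocol. Single-point screening was run at 10 μM.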

Data set [16] concerns MDA-MB-231. Nature of the data set: Antitumor activity against human MDA-MB-231 cells xenografted in BALB/c nude mouse assessed as reduction in tumor volume at 25 to 50 mg/kg, ip administered every 3 days for 4 weeks. In kind it is functional, organism-based. The note with it: dose 25-50 mg/kg. Summed up: as §2
Data set [17] has as its system MDA-MB-231. Nature of the data set: Induction of apoptosis in human MDA-MB-231 cells assessed as increase in cleaved caspase-3 expression after 12 hrs by Western blotting analysis. Type of data set: functional, cell-based. The note with it: dose 160-640 nM. The method, boiled down:
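MDA-MB-231 cells exposed to graded concentrations or 0.1% DMSO; the methods state 24 h, the legend 12 h. Lysed in RIPA, 80 µg protein per lane on SDS-PAGE and transferred to PVDF. Probed overnight at 4°C for caspase-3, cleaved caspase-3, caspase-9 and cleaved caspase-9, with GAPDH as loading control. HRP secondaries, ECL detection, densitometry. n = 4.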

Data set [18] deals with MDA-MB-231. As to the kind of experiment: Induction of apoptosis in human MDA-MB-231 cells assessed as viable cells at 320 nM incubated for 12 hrs by annexin V-FITC/PI based flow cytometric analysis (reference value: 98.1%). In kind it is functional. The note with it: read-out: Activity. Summed up:
as §3

As for `CC(=O)O[C@H]1C=C([C@H](C)[C@H]2CC(C)=C(C)C(=O)O2)[C@@]2(C)CC[C@H]3[C@@H](C[C@H]4O[C@]45[C@@H](OC(=O)CCCC(=O)Nc4ccc(N6CCOCC6)c(F)c4)C=CC(=O)[C@]35C)[C@@]12O`, the Activity result in data set [1] is “Non-Toxic”; in the data set on MDA-MB-231 [4] it was 1%; in [5] it was “Non-Toxic”; with MDA-MB-231 [6] it was 0.1%; in the data set with MDA-MB-231 [7], “Dose-Dependent Effect”; in data set [10] it was “Non-Toxic”. Besides, the Activity result in data set [11] is “Non-Toxic”; in the data set with MDA-MB-231 [12] it was 0.2%; in [14] it was “Non-Toxic”; with MDA-MB-231 [17], “Dose-Dependent Effect”. In addition, in the data set on MDA-MB-231 [2], the “Ratio IC50” value was 20. The outcome in the data set with MDA-MB-231 [3], with MDA-MB-231 [9] and with MDA-MB-231 [16] was Active. The half-inhibitory concentration (IC50) in the data set with MDA-MB-231 [7] (MDA-MB-231, 24 h) was 320 nM; in data set [15], 1080 nM. In the data set on MDA-MB-231 [8], the viability at 0.16 µM is 96.3%. In data set [13], the inhibition result was “Dose-Dependent Effect”. The viability at 0.32 µM with MDA-MB-231 [18] was determined as 80.3%.
